pIC50: −log10 of the molar value.
Legend:
SF-295 = test: Antiproliferative activity against human SF-295 cells assessed as cell growth at 10 uM incubated for 48 hrs by SRB assay relative to control; type: functional; details: read-out: Activity
In short: (§1)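 Single-concentration screen at 10 μM run by NCI on its NCI-60 human tumour panel (blood, lung, colon, CNS, melanoma, ovary, kidney, prostate, breast), following the NCI-60 published methodology. Read-out is growth percent relative to untreated cells.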

[1] = target: T1, Protein deacetylase HDAC6 (Homo sapiens, UniProt Q9UBN7); test: Inhibition of HDAC6 (unknown origin) using Fluor de lys as substrate by fluorescence based analysis
T1 sequence (Q9UBN7 whole entry): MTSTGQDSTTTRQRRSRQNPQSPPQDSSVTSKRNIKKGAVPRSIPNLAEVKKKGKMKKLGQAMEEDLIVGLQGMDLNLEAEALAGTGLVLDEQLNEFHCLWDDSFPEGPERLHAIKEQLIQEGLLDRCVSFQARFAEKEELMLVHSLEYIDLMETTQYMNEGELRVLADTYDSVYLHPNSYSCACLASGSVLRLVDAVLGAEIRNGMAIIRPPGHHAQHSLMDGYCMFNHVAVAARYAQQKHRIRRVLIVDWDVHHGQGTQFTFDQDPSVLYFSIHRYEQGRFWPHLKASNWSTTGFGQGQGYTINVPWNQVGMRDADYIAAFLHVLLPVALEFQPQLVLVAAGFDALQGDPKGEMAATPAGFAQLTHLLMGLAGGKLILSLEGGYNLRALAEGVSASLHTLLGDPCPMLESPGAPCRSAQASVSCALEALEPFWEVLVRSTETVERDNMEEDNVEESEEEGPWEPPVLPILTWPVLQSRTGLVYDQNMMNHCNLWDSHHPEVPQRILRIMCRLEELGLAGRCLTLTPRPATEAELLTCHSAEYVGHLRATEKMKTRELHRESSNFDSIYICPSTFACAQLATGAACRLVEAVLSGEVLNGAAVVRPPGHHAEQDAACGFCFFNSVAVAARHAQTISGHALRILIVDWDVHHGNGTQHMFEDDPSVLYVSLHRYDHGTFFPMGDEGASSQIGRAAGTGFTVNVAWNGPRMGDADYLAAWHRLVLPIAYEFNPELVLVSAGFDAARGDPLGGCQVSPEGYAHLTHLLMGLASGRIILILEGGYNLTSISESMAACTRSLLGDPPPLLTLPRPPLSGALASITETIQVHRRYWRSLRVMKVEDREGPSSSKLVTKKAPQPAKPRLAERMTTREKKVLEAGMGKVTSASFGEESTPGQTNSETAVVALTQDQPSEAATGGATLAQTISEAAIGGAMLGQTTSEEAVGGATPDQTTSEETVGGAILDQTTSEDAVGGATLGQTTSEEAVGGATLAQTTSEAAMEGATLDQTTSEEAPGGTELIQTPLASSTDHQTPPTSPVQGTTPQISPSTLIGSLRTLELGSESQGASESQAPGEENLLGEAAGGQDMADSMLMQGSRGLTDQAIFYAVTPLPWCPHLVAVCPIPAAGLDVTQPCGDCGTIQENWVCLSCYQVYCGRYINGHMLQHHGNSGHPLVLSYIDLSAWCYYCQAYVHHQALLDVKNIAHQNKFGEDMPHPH

SR = test: Antiproliferative activity against human SR cells assessed as cell growth at 10 uM incubated for 48 hrs by SRB assay relative to control; type: functional; details: read-out: Activity
In short: (§2)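 NCI-60 single-dose screen: compounds tested at 10 μM, and growth percent of each cell line calculated. The full method follows the NCI DTP protocol.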

CCRF-CEM = test: Antiproliferative activity against human CCRF-CEM cells assessed as cell growth at 10 uM incubated for 48 hrs by SRB assay relative to control; type: functional; details: read-out: Activity; in short: as §1
UACC-257 = test: Antiproliferative activity against human UACC-257 cells assessed as cell growth at 10 uM incubated for 48 hrs by SRB assay relative to control; type: functional; details: read-out: Activity; in short: as §2
T47D = test: Antiproliferative activity against human T47D cells assessed as cell growth at 10 uM incubated for 48 hrs by SRB assay relative to control; type: functional; details: read-out: Activity; in short: as §2
HOP-92 = test: Antiproliferative activity against human HOP-92 cells assessed as cell growth at 10 uM incubated for 48 hrs by SRB assay relative to control; type: functional; details: read-out: Activity; in short: as §1
KM12 = test: Antiproliferative activity against human KM12 cells assessed as cell growth at 10 uM incubated for 48 hrs by SRB assay relative to control; type: functional; details: read-out: Activity; in short: as §1
ACHN = test: Antiproliferative activity against human ACHN cells assessed as cell growth at 10 uM incubated for 48 hrs by SRB assay relative to control; type: functional; details: read-out: Activity; in short: as §1
NCI/ADR-RES = test: Antiproliferative activity against human NCI/ADR-RES cells assessed as cell growth at 10 uM incubated for 48 hrs by SRB assay relative to control; type: functional; details: read-out: Activity; in short: as §1
HCT-116 = test: Antiproliferative activity against human HCT-116 cells assessed as cell growth at 10 uM incubated for 48 hrs by SRB assay relative to control; type: functional; details: read-out: Activity; in short: as §1
MDA-MB-231 = test: Antiproliferative activity against human MDA-MB-231 cells assessed as cell growth at 10 uM incubated for 48 hrs by SRB assay relative to control; type: functional; details: read-out: Activity; in short: as §1
UO-31 = test: Antiproliferative activity against human UO-31 cells assessed as cell growth at 10 uM incubated for 48 hrs by SRB assay relative to control; type: functional; details: read-out: Activity; in short: as §2
TK-10 = test: Antiproliferative activity against human TK-10 cells assessed as cell growth at 10 uM incubated for 48 hrs by SRB assay relative to control; type: functional; details: read-out: Activity; in short: as §2
SF-268 = test: Antiproliferative activity against human SF-268 cells assessed as cell growth at 10 uM incubated for 48 hrs by SRB assay relative to control; type: functional; details: read-out: Activity; in short: as §1
UACC-62 = test: Antiproliferative activity against human UACC-62 cells assessed as cell growth at 10 uM incubated for 48 hrs by SRB assay relative to control; type: functional; details: read-out: Activity; in short: as §2
SK-MEL-2 = test: Antiproliferative activity against human SK-MEL-2 cells assessed as cell growth at 10 uM incubated for 48 hrs by SRB assay relative to control; type: functional; details: read-out: Activity; in short: as §1
CAKI-1 = test: Antiproliferative activity against human CAKI-1 cells assessed as cell growth at 10 uM incubated for 48 hrs by SRB assay relative to control; type: functional; details: read-out: Activity; in short: as §1
MOLT-4 = test: Antiproliferative activity against human MOLT-4 cells assessed as cell growth at 10 uM incubated for 48 hrs by SRB assay relative to control; type: functional; details: read-out: Activity; in short: as §1
HT-29 = test: Antiproliferative activity against human HT-29 cells assessed as cell growth at 10 uM incubated for 48 hrs by SRB assay relative to control; type: functional; details: read-out: Activity; in short: as §1
NCI-H23 = test: Antiproliferative activity against human NCI-H23 cells assessed as cell growth at 10 uM incubated for 48 hrs by SRB assay relative to control; type: functional; details: read-out: Activity; in short: as §1
OVCAR-8 = test: Antiproliferative activity against human OVCAR-8 cells assessed as cell growth at 10 uM incubated for 48 hrs by SRB assay relative to control; type: functional; details: read-out: Activity; in short: as §1
RXF 393 = test: Antiproliferative activity against human RXF 393 cells assessed as cell growth at 10 uM incubated for 48 hrs by SRB assay relative to control; type: functional; details: read-out: Activity; in short: as §1

pIC50 [1]	SMILES	growth at 10 µM (SF-295) [%]	growth at 10 µM (SR) [%]	growth at 10 µM (CCRF-CEM) [%]	growth at 10 µM (UACC-257) [%]	growth at 10 µM (T47D) [%]	growth at 10 µM (HOP-92) [%]	growth at 10 µM (KM12) [%]	growth at 10 µM (ACHN) [%]	growth at 10 µM (NCI/ADR-RES) [%]	growth at 10 µM (HCT-116) [%]	growth at 10 µM (MDA-MB-231) [%]	growth at 10 µM (UO-31) [%]	growth at 10 µM (TK-10) [%]	growth at 10 µM (SF-268) [%]	growth at 10 µM (UACC-62) [%]	growth at 10 µM (SK-MEL-2) [%]	growth at 10 µM (CAKI-1) [%]	growth at 10 µM (MOLT-4) [%]	growth at 10 µM (HT-29) [%]	other results
9.14	O=C1CN(Cc2ccc(C(=O)NO)cc2)C(=O)[C@@H](Cc2c[nH]c3ccccc23)N1	105	115	103	96.1	87.3	104	102	104	104	54.9	107	91.1	103	99.3	95.5	113	93.8	86.8	104	growth at 10 µM (NCI-H23): 101%; growth at 10 µM (OVCAR-8): 94.8%; growth at 10 µM (RXF 393): 105%
8.01	O=C(NO)c1ccc(CN2CC(=O)N(Cc3ccccc3)[C@H](Cc3ccccc3)C2=O)cc1	100	63.5	72	69.3	69.1	102	86.9	90.6	94.5	84.1	95.2	69.5	88.1	96.5	87.5	99.4	96.5	76.7	87.9	growth at 10 µM (NCI-H23): 86.7%; growth at 10 µM (OVCAR-8): 75%; growth at 10 µM (RXF 393): 86%

— ChEMBL document CHEMBL5230083, “Novel 2, 5-diketopiperazine derivatives as potent selective histone deacetylase 6 inhibitors: Rational design, synthesis and antiproliferative activity” (Eur J Med Chem, 2020)
